The target of data set [1] is TLR4. The settings on record: read-out: KD of full-length MD2 binding to TLR4; cited from earlier work.
In data set [2] the test system is TLR4/MD2 complex. The settings on record: previously reported; cited from earlier work.
The test system of data set [3] is TLR2/TLR6 (RAW 264.7 macrophage cells). The class given is cell-based. The settings on record: 50 μM peptide, PGN 50 μg/ml. The method, boiled down:
(§1)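 RAW 264.7 macrophages were stimulated with the TLR-specific ligand in the presence or absence of 50 μM peptide. Nitric oxide production was the read-out of pathway activation.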

Data set [4] deals with RAW 264.7 cells. The data set is described as follows: Cytotoxicity, trypan blue staining, RAW 264.7 cells. It is filed as cell-based.
Data set [5] concerns TLR1/TLR2 (RAW 264.7 macrophage cells). The class given is cell-based. The settings on record: 50 μM peptide, Pam3CSK4 250 ng/ml. Summed up: as §1
Data set [6] concerns the target extracellular construct (a.a. 1–632) of human TLR4 (Homo sapiens, UniProt O00206). It is filed as binding. The settings on record: fluorescence polarization.
Data set [7] relates to HEK 293 cells. The data set is described as follows: Cytotoxicity, trypan blue staining, HEK 293 cells. The class given is cell-based.
Data set [8] deals with rats subjected to CCI of the sciatic nerve. Briefly: Chronic constriction injury. It is filed as in vivo. The settings on record: rat CCI; intrathecal; summary in words. Summed up: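 Rats underwent chronic constriction injury and were tested at baseline, then on days 4 and 11 after surgery to confirm allodynia. After a pre-drug assessment, peptide was delivered intrathecally into the peri-spinal cerebrospinal fluid by the lumbar approach, at approximately 250 μM final in the intrathecal space. Vehicle was saline. Allodynia was reassessed 1, 3 and 24 h after injection.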

The test system of data set [9] is TLR4 (RAW 264.7 macrophage cells). Briefly: Nitric oxide production in RAW 264.7 macrophages, LPS-induced TLR4 activation. The class given is cell-based. The settings on record: 50 μM peptide, LPS 50 ng/ml. Summed up: as §1
Data set [10] deals with whole human blood. The data set is described as follows: Haemolysis in whole human blood. The class given is cell-based. The settings on record: concentrations up to 500 μM.
Data set [11] concerns BV2 cells. Briefly: Cytotoxicity, trypan blue staining, BV2 cells. The class given is cell-based.
Data set [12] deals with rats. Briefly: Behavioural observation after peptide injection. It is filed as in vivo, rat. The settings on record: rats of the CCI test; intrathecal injection of peptide stock solutions.

The text below walks through data of publication PMC3374877 (Chembiochem, 2011).

Entries after “also recorded” stand apart in the source; their conditions may differ. Bridges are numbered along the chain shown (N, C = ends). Where no end group is shown, it is not given here.

Sequence of extracellular construct (a.a. 1–632) of human TLR4 (O00206 24-632): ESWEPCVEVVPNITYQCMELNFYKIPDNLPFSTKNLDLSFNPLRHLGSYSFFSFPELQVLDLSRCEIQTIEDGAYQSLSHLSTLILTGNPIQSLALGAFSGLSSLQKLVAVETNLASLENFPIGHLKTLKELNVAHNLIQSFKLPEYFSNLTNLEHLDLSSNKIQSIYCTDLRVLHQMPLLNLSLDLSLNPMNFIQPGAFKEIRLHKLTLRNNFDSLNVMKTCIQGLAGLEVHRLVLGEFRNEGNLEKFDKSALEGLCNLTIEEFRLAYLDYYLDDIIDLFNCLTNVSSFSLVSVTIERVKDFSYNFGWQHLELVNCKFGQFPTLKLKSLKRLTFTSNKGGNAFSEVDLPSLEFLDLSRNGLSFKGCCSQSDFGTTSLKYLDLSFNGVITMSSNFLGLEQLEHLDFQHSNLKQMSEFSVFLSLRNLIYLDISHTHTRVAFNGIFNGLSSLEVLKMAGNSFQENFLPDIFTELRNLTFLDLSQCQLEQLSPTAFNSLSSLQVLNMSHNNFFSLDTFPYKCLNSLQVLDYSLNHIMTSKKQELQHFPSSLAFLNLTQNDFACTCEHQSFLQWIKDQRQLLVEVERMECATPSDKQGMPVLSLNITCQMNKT

“full-length MD2: myeloid differentiation factor 2, accessory protein required for TLR4 activation”: in data set [1], the Kd is 12 nM.

Turning to “CRGSDDDYSFCRALKGE (disulfide 1-11 (inferred)) [MD2-I]”, the “inhibition of TLR4 signalling, LPS antagonism” value in [2] is “abolishes TLR4 signalling by antagonizing its native ligand, lipopolysaccharide (LPS), binding to the TLR4/MD2 complex”. The “inhibition of TLR2/TLR6 signalling (NO production)” value in data set [3] is “negligible inhibitory effects; also recorded: without affecting other homologous TLRs”. Besides, the cytotoxicity result in data set [4], in data set [7] and in data set [11] was “little cytotoxicity” throughout. Moreover, the “inhibition of TLR1/2 signalling (NO production)” value in data set [5] was “negligible inhibitory effects; also recorded: without affecting other homologous TLRs”. Further, the “binding activity toward TLR4 (change in polarization)” value in data set [6] (TLR4 titrated, in words) is given as “robust increase”. In data set [6] (plateau upon addition of TLR4), the maximum polarization value result is reported as “approximately 0.25”. Further, the “suppression of neuropathic pain in vivo (summary statement)” value in data set [8] is “moderate potency in an animal model; also recorded: able to suppress neuropathic pain in animal models; also recorded: could suppress neuropathic pain in vivo”. Also, the “inhibition of TLR4 signalling (NO production)” value in data set [9] is on record as “significant reduced signals of LPS-induced TLR4 activation; also recorded: selectively inhibits the NO production induced by LPS”. The haemolysis entry in data set [10] is “does not induce haemolysis”. Moreover, in data set [12], the “abnormal behaviours after injection” value is listed as “no abnormal behaviours were observed”.

For “CRGSAAAYSFCAALAGA (disulfide 1-11 (inferred)) [MD2-III]”, the “inhibition of TLR4 signalling (NO production)” value in data set [9] is reported as “no inhibition on the TLR4 signaling; also recorded: no inhibitory effect on the TLR4 signaling”.
